Reference: ChEMBL document CHEMBL4819057, “Discovery of antiproliferative and anti-FAK inhibitory activity of 1,2,4-triazole derivatives containing acetamido carboxylic acid skeleton” (Bioorg Med Chem Lett, 2021)
pIC50: −log10 of the molar value. Activity calls are given as the source filed them. No cut-off for these calls is given here.

What was measured:
Hep 3B2 = experiment: Antiproliferative activity against human Hep3B cells assessed as growth inhibition; format: functional, cell-based
HepG2 [1] = experiment: Antiproliferative activity against human HepG2 cells assessed as growth inhibition; format: functional, cell-based
HepG2 [2] = experiment: Inhibition of PI3K in human HepG2 cells assessed as reduction in PI3K phosphorylation by Westernblot analysis; format: cell-based
How it was run: (§1)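 HepG2 cells treated, with DMSO as negative control (4 μM stated for p-FAK). Western blot for phospho-FAK, -PI3K, -Akt, -JNK and -STAT3 with GAPDH as loading control. Each phospho band is quantified by densitometry relative to its total protein. Means ± SEM of three experiments, with significance vs DMSO.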

[3] = target: RAC-alpha serine/threonine-protein kinase (Homo sapiens) (UniProt P31749); experiment: Inhibition of Akt in human HepG2 cells assessed as reduction in Akt phosphorylation by Westernblot analysis; format: cell-based; how it was run: as §1
RAC-alpha serine/threonine-protein kinase (Homo sapiens), sequence (P31749 whole entry): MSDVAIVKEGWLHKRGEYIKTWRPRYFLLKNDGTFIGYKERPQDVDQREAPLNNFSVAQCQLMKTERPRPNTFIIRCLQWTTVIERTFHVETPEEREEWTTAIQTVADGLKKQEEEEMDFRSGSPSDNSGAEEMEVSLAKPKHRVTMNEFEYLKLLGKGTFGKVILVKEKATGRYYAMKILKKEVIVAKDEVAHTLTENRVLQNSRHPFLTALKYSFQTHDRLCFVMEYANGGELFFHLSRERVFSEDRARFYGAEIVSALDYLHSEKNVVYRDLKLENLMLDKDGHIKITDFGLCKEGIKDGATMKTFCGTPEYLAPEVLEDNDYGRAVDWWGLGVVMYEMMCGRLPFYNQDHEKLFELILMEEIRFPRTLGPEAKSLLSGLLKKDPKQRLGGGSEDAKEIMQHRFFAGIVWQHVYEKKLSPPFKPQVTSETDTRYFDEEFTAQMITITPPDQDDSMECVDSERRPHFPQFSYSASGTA

[4] = target: Signal transducer and activator of transcription 3 (Homo sapiens) (UniProt P40763); experiment: Inhibition of STAT3 in human HepG2 cells assessed as reduction in STAT3 phosphorylation by Westernblot analysis; format: cell-based; how it was run: as §1
Signal transducer and activator of transcription 3 (Homo sapiens), sequence (P40763 whole entry): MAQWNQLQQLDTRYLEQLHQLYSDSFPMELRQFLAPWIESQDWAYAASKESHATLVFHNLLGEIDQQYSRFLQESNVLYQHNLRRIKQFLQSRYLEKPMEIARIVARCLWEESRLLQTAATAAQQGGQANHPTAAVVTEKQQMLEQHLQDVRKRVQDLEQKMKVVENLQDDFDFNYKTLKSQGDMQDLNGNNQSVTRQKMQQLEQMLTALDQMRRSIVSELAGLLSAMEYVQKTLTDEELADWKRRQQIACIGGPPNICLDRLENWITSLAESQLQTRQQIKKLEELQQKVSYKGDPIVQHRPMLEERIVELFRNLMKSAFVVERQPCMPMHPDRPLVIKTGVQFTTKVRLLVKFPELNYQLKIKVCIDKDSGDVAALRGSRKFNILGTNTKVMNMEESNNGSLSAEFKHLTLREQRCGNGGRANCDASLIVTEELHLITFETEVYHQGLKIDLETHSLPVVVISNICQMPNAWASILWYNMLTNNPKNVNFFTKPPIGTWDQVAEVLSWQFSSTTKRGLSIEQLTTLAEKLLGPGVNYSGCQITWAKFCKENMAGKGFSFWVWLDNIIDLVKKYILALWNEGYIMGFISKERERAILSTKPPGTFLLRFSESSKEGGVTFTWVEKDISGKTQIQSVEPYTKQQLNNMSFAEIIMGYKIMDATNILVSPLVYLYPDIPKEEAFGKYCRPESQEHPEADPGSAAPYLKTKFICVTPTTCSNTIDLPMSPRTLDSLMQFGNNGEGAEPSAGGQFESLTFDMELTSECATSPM

[5] = target: c-Jun N-terminal kinase, JNK (Homo sapiens) (UniProt P45983+P53779+P45984); experiment: Inhibition of JNK in human HepG2 cells assessed as reduction in JNK phosphorylation by Westernblot analysis; format: cell-based; how it was run: as §1
Focal adhesion kinase 1 [6] = target: T1, Focal adhesion kinase 1 (Homo sapiens, UniProt Q05397); experiment: Inhibition of human FAK phosphorylation in human HepG2 cells at 4 uM by Western blot analysis; format: cell-based; how it was run: as §1
Target sequence in this assay (Q05397 2-1052 limits assumed): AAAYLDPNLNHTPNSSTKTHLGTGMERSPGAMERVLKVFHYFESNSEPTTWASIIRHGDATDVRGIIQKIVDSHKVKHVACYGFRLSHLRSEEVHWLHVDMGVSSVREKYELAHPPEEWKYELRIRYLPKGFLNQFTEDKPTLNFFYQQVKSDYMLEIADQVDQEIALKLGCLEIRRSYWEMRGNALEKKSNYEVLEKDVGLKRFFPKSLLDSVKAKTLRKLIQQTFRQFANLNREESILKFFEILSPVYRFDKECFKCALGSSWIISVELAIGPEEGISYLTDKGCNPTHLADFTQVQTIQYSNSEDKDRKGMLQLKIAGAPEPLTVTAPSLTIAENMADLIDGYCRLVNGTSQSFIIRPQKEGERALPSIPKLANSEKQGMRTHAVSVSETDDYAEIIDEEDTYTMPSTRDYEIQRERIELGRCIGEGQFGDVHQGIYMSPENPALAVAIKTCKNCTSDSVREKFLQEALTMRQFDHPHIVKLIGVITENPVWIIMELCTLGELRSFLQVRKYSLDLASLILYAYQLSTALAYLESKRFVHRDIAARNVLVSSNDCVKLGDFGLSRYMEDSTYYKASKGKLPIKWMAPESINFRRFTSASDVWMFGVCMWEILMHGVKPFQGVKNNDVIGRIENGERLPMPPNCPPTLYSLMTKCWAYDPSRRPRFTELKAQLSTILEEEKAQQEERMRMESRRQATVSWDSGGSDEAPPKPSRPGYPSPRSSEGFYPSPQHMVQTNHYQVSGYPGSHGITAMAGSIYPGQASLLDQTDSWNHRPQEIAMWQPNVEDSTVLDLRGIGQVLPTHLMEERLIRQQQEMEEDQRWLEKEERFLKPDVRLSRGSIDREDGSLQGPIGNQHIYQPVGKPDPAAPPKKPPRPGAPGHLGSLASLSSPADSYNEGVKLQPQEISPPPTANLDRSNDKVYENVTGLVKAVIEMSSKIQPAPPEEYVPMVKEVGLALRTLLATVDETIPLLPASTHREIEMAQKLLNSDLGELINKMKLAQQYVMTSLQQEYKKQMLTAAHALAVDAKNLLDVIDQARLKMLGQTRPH

Focal adhesion kinase 1 [7] = target: T1, Focal adhesion kinase 1; experiment: Inhibition of FAK (unknown origin)
Target sequence in this assay (Q05397 whole entry): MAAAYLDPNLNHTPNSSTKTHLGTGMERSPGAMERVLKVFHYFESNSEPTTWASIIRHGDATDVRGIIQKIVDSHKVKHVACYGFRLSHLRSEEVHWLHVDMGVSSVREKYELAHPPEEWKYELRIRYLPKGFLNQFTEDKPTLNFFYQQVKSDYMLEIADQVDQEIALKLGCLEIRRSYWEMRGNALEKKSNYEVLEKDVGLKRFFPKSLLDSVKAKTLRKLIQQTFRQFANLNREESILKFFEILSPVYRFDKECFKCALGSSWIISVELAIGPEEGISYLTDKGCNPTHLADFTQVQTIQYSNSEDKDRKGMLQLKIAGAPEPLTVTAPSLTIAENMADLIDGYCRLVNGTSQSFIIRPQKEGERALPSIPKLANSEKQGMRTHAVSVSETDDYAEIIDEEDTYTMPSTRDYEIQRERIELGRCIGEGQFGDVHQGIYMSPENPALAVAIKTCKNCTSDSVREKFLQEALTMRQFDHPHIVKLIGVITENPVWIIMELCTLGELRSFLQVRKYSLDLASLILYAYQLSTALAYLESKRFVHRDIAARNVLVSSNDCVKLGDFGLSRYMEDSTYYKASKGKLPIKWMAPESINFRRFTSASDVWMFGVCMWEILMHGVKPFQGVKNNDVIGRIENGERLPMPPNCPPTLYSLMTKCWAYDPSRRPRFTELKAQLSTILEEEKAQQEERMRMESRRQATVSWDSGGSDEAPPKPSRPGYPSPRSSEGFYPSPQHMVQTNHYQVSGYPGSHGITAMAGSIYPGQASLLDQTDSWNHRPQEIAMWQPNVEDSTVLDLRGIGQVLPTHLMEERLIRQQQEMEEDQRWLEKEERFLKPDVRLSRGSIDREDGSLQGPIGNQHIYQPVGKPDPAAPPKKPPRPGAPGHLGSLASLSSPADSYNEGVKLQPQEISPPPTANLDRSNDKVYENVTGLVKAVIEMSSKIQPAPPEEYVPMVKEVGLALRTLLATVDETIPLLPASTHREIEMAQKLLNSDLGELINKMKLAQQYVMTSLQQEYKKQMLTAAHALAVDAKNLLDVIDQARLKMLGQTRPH

HepG2 [8] = experiment: Induction of apoptosis in human HepG2 cells assessed as late apoptotic cells after 24 hrs by Annexin V/propidium iodide staining based assay (reference value: 0.09%); format: functional
HepG2 [9] = experiment: Induction of cell cycle arrest in human HepG2 assessed as accumulation of cells at S phase at 3.78 uM incubated for 24 hrs by Flow cytometric analysis; format: functional
HepG2 [10] = experiment: Induction of apoptosis in human HepG2 cells assessed as early apoptotic cells after 24 hrs by Annexin V/propidium iodide staining based assay (reference value: 0.33%); format: functional
HepG2 [11] = experiment: Induction of apoptosis in human HepG2 cells assessed as necrotic cells after 24 hrs by Annexin V/propidium iodide staining based assay (reference value: 0.79%); format: functional
HepG2 [12] = experiment: Induction of cell cycle arrest in human HepG2 assessed as accumulation of cells at sub G1 phase at 3.78 uM incubated for 24 hrs by Flow cytometric analysis

pIC50 (HepG2 [1]) | inhibition [3] | inhibition [4] | inhibition [5] | inhibition (Focal adhesion kinase 1 [6]) | pIC50 (Focal adhesion kinase 1 [7]) | SMILES | pIC50 (Hep 3B2) | inhibition (HepG2 [2]) | Activity (HepG2 [8]) [%] | Activity (HepG2 [9]) [%] | Activity (HepG2 [10]) [%] | Activity (HepG2 [11]) [%] | Activity (HepG2 [12]) [%]
5.70 |  |  |  |  |  | COc1cccc2c1C(=O)c1c(O)c3c(c(O)c1C2=O)C[C@@](O)(C(=O)CO)C[C@@H]3O[C@H]1C[C@H](N)[C@H](O)[C@H](C)O1 [DOXORUBICIN] | 5.14 |  |  |  |  |  | 
5.33 | Active | Active | Active | Active | 7.44 | C=CCn1c(SCC(=O)Nc2ccc(C(=O)O)cc2)nnc1-c1ccncc1 | 5.54 | Active |  |  |  |  | 
4.39 |  |  |  |  |  | CCn1c(SCC(=O)Nc2ccc(C(=O)O)cc2)nnc1-c1ccncc1 | 4.75 |  |  |  |  |  | 
5.42 | Active | Active | Active | Active | 7.74 | O=C(CSc1nnc(-c2ccncc2)n1-c1ccccc1)Nc1ccc(C(=O)O)cc1 | 5.32 | Active | 23.71 | 54.11 | 5.31 | 12.59 | 41.61
5.05 |  |  |  |  |  | Cn1c(SCC(=O)Nc2ccc(C(=O)O)cc2)nnc1-c1ccncc1 | 5.41 |  |  |  |  |  | 
